Laboratory results from ChEMBL document CHEMBL1133584, “Potent and selective non-peptidic inhibitors of endothelin-converting enzyme-1 with sustained duration of action” (J Med Chem, 2000).

Assays:
[1] = Selectivity ratio of IC50 NEP/IC50 ECE
How it was run: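 ECE selectivity was the ratio of IC50 against rat kidney cortex NEP 24.11 to IC50 against CHO-membrane human recombinant ECE-1a.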

[2] = biological target: T1, Endothelin-converting enzyme 1 (Homo sapiens) (UniProt P42892); experiment: Inhibition of Endothelin-converting enzyme 1 activity at a concentration of 1 uM
T1 sequence (whole entry): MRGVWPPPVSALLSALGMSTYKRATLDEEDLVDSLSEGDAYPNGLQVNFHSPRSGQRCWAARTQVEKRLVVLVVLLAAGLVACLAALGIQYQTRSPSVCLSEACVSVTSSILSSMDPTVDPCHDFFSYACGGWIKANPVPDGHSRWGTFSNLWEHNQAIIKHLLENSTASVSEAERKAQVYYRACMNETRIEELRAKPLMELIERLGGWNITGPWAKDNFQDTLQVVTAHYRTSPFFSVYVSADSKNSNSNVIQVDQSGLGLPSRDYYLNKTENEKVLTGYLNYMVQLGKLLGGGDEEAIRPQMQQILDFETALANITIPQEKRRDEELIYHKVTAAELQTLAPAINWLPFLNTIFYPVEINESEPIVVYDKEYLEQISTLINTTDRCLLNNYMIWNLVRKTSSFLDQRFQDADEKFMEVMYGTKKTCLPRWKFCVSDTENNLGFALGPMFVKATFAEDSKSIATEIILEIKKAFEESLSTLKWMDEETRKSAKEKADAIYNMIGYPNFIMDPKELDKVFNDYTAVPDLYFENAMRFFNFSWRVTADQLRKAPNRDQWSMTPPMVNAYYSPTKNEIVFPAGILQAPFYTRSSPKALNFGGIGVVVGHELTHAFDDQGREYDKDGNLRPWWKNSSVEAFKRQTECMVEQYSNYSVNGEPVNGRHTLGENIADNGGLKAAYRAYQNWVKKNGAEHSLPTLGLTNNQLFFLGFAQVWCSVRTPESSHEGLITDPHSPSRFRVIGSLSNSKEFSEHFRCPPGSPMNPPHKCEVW
How it was run: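 Human recombinant ECE-1a came from CHO cell membranes. Activity was measured with test compound at 1 µM and expressed as percent inhibition.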

[3] = biological target: T2, Neprilysin (Rattus norvegicus, UniProt P07861); experiment: In vitro inhibition of rat neutral endopeptidase
T2 sequence (P07861 whole entry): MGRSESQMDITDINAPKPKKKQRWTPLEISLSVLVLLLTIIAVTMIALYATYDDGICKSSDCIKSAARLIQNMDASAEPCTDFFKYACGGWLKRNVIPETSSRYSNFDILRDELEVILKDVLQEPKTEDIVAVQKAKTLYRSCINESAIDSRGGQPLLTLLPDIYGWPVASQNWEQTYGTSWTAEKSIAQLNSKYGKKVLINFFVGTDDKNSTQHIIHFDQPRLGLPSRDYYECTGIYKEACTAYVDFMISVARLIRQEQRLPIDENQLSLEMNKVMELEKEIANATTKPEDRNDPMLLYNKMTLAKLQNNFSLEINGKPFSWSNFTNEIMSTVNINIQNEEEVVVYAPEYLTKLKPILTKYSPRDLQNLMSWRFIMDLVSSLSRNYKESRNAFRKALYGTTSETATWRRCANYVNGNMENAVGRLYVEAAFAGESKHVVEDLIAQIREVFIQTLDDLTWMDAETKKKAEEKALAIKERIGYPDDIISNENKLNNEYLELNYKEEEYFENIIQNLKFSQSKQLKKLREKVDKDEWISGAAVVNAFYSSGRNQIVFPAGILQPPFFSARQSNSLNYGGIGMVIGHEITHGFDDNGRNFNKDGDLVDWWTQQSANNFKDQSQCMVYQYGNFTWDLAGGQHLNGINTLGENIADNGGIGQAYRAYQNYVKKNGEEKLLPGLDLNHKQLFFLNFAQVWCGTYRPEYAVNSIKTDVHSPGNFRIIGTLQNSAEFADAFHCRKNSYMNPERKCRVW

[4] = biological target: T3, Endothelin-converting enzyme 1 (Homo sapiens, UniProt P42892); experiment: In Vitro inhibition of recombinant human endothelin converting enzyme-1
T3 sequence (P42892 whole entry): T1 sequence (whole entry)
How it was run: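 Enzyme was human recombinant ECE-1a from membranes of CHO cells expressing it. The IC50 was determined by the assay method of earlier work.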

Row | SMILES | Selectivity [1] | inhibition [2] [%] | IC50 [3] [nM] | IC50 [4] [nM]
1 | CC(N[C@@H](Cc1ccc2c(c1)oc1ccccc12)C(=O)O)P(=O)(O)O (stereo in doubt; 40v) [listing 1 of 2 here] | 261 | 81 |  | 
2 | COc1cc(OC)c(OC)cc1CCC(N[C@@H](Cc1ccc2c(c1)oc1ccccc12)C(=O)O)P(=O)(O)O (stereo in doubt; 40i') [listing 1 of 2 here] |  |  | > 10000 | 40
3 | COc1ccc(CCC(N[C@@H](Cc2ccc3c(c2)oc2ccccc23)C(=O)O)P(=O)(O)O)c(OC)c1OC (stereo in doubt; 40k') [listing 1 of 2 here] | 428 | 91 |  | 
4 | CC(NC(=O)[C@H](Cc1ccc2c(c1)oc1ccccc12)NCP(=O)(O)O)C(=O)O (stereo partly specified) |  | 35 | 1640 | 
5 | O=C(O)CNC(=O)C(CS)Cc1ccccc1 (stereo unspecified) [THIORPHAN] |  |  |  | > 100000
6 | COc1cc(OC)c(OC)cc1CCC(N[C@@H](Cc1ccc2c(c1)oc1ccccc12)C(=O)O)P(=O)(O)O (stereo in doubt; 40j') |  | 38 |  | 
7 | CC(C)C[C@H](NC(=O)[C@H](CC#Cc1ccc(F)cc1F)NCP(=O)(O)O)C(=O)N[C@@H](C)C(=O)O | 725 |  | 5800 | 
8 | COc1ccc(CCC(N[C@@H](Cc2ccc3c(c2)oc2ccccc23)C(=O)O)P(=O)(O)O)cc1OC (stereo in doubt; 40e') [listing 1 of 2 here] |  |  | > 10000 | 29
9 | CC(N[C@@H](Cc1ccc2c(c1)oc1ccccc12)C(=O)O)P(=O)(O)O (stereo in doubt; 40u) [listing 1 of 2 here] |  |  | 28000 | 96
10 | CC(N[C@@H](Cc1ccc2c(c1)oc1ccccc12)C(=O)O)P(=O)(O)O (stereo in doubt; 40v) [listing 2 of 2 here] |  |  | 47000 | 180
11 | CC(N[C@@H](Cc1ccc2c(c1)oc1ccccc12)C(=O)O)P(=O)(O)O (stereo in doubt; 40u) [listing 2 of 2 here] | 292 | 88 |  | 
12 | COc1ccc(CCC(N[C@@H](Cc2ccc3c(c2)oc2ccccc23)C(=O)O)P(=O)(O)O)cc1OC (stereo in doubt; 40e') [listing 2 of 2 here] | > 345 | 93 |  | 
13 | NCCCCC(N[C@@H](Cc1ccc2c(c1)oc1ccccc12)C(=O)O)P(=O)(O)O (stereo in doubt; 40p') |  | 19 |  | 
14 | NCCCC(N[C@@H](Cc1ccc2c(c1)oc1ccccc12)C(=O)O)P(=O)(O)O (stereo in doubt; 40r') |  | 29 |  | 
15 | CC(C)C[C@H](NP(=O)(O)O[C@@H]1O[C@@H](C)[C@H](O)[C@@H](O)[C@H]1O)C(=O)N[C@@H](Cc1c[nH]c2ccccc12)C(=O)O [PHOSPHORAMIDON] |  |  | 30 | 
16 | O=P(O)(O)CN[C@@H](CC#Cc1ccccc1F)c1nnn[nH]1 | 0.1 |  | 14 | 
17 | NCCCC(N[C@@H](Cc1ccc2c(c1)oc1ccccc12)C(=O)O)P(=O)(O)O (stereo in doubt; 40q') |  | 73 |  | 
18 | O=C(O)CNC(=O)[C@H](Cc1ccc2c(c1)oc1ccccc12)NCP(=O)(O)O |  | 43 | > 10000 | 
19 | COc1ccc(CCC(N[C@@H](Cc2ccc3c(c2)oc2ccccc23)C(=O)O)P(=O)(O)O)cc1OC (stereo in doubt; 40f ') [listing 1 of 2 here] |  | 58 |  | 
20 | NCCCCC(N[C@@H](Cc1ccc2c(c1)oc1ccccc12)C(=O)O)P(=O)(O)O (stereo in doubt; 40o') | > 1030 | 84 |  | 
21 | COc1cc(OC)c(OC)cc1CCC(N[C@@H](Cc1ccc2c(c1)oc1ccccc12)C(=O)O)P(=O)(O)O (stereo in doubt; 40i') [listing 2 of 2 here] | > 250 | 91 |  | 
22 | CC(C)C[C@H](NC(=O)[C@H](CC#Cc1ccc(F)cc1F)NCP(=O)(O)O)C(=O)O | 131 |  | 6700 | 
23 | COc1ccc(CCC(N[C@@H](Cc2ccc3c(c2)oc2ccccc23)C(=O)O)P(=O)(O)O)cc1OC (stereo in doubt; 40f ') [listing 2 of 2 here] |  |  |  | 890

The remaining lines, values ahead:

Row | Selectivity [1] | inhibition [2] [%] | IC50 [3] [nM] | IC50 [4] [nM] | SMILES
24 | 574 | 95 |  |  | O=C(O)[C@H](Cc1ccc2c(c1)oc1ccccc12)NC(CCc1cccc2ccccc12)P(=O)(O)O (stereo in doubt; 40a') [listing 1 of 2 here]
25 |  | 29 |  |  | O=C(NCCc1ccccc1)[C@H](Cc1ccc2c(c1)oc1ccccc12)NCP(=O)(O)O
26 |  |  |  | 520 | COc1ccc(CCC(N[C@@H](Cc2ccc3c(c2)oc2ccccc23)C(=O)O)P(=O)(O)O)c(OC)c1OC (stereo in doubt; 40l') [listing 1 of 2 here]
27 |  |  | 210 | 2.6 | O=P(O)(O)C(CCc1cccc2ccccc12)N[C@@H](Cc1ccc2c(c1)oc1ccccc12)c1nnn[nH]1 (stereo in doubt; 43a') [listing 1 of 2 here]
28 |  | 64 |  |  | COc1ccc(CCC(N[C@@H](Cc2ccc3c(c2)oc2ccccc23)C(=O)O)P(=O)(O)O)c(OC)c1OC (stereo in doubt; 40l') [listing 2 of 2 here]
29 |  |  | 13000 | 440 | O=P(O)(O)C(CCc1cccc2ccccc12)N[C@@H](Cc1ccc2c(c1)oc1ccccc12)c1nnn[nH]1 (stereo in doubt; 43b') [listing 1 of 2 here]
30 | 81 | 98 |  |  | O=P(O)(O)C(CCc1cccc2ccccc12)N[C@@H](Cc1ccc2c(c1)oc1ccccc12)c1nnn[nH]1 (stereo in doubt; 43a') [listing 2 of 2 here]
31 | 240 | 78 |  |  | O=C(O)[C@H](Cc1ccc2c(c1)oc1ccccc12)NC(CCc1cccc2cccnc12)P(=O)(O)O (stereo in doubt; 40n') [listing 1 of 2 here]
32 | 58 | 85 |  |  | COc1cccc(CCC(N[C@@H](Cc2ccc3c(c2)oc2ccccc23)C(=O)O)P(=O)(O)O)c1OC (stereo in doubt; 40d') [listing 1 of 2 here]
33 |  |  | 15000 | 35 | COc1ccc(CCC(N[C@@H](Cc2ccc3c(c2)oc2ccccc23)C(=O)O)P(=O)(O)O)c(OC)c1OC (stereo in doubt; 40k') [listing 2 of 2 here]
34 |  |  | 48000 | 200 | O=C(O)[C@H](Cc1ccc2c(c1)oc1ccccc12)NC(CCc1cccc2cccnc12)P(=O)(O)O (stereo in doubt; 40n') [listing 2 of 2 here]
35 | 4210 | 94 |  |  | O=C(O)[C@H](Cc1ccc2c(c1)oc1ccccc12)NC(CCc1cccc2cccnc12)P(=O)(O)O (stereo in doubt; 40m') [listing 1 of 2 here]
36 |  | 34 |  |  | O=C(O)[C@H](Cc1ccc2c(c1)oc1ccccc12)NC(CCc1cccc2ccccc12)P(=O)(O)O (stereo in doubt; 40b') [listing 1 of 2 here]
37 | 0.29 |  | 5 |  | O=P(O)(O)C(CCc1cccc2ccccc12)N[C@@H](Cc1ccc(-c2ccccc2)cc1)c1nnn[nH]1 (stereo partly specified)
38 |  | 5 |  |  | O=C(NCCc1ccc(-c2ccccc2)cc1)[C@H](Cc1ccc2c(c1)oc1ccccc12)NCP(=O)(O)O
39 |  |  | 6400 | 110 | COc1cccc(CCC(N[C@@H](Cc2ccc3c(c2)oc2ccccc23)C(=O)O)P(=O)(O)O)c1OC (stereo in doubt; 40d') [listing 2 of 2 here]
40 | 1260 | 95 |  |  | COc1cccc(CCC(N[C@@H](Cc2ccc3c(c2)oc2ccccc23)C(=O)O)P(=O)(O)O)c1OC (stereo in doubt; 40c) [listing 1 of 2 here]
41 |  |  | 59000 | 14 | O=C(O)[C@H](Cc1ccc2c(c1)oc1ccccc12)NC(CCc1cccc2cccnc12)P(=O)(O)O (stereo in doubt; 40m') [listing 2 of 2 here]
42 |  |  |  | 1800 | O=C(O)[C@H](Cc1ccc2c(c1)oc1ccccc12)NC(CCc1cccc2ccccc12)P(=O)(O)O (stereo in doubt; 40b') [listing 2 of 2 here]
43 |  |  | 24000 | 19 | COc1cccc(CCC(N[C@@H](Cc2ccc3c(c2)oc2ccccc23)C(=O)O)P(=O)(O)O)c1OC (stereo in doubt; 40c) [listing 2 of 2 here]
44 |  |  | 13800 | 24 | O=C(O)[C@H](Cc1ccc2c(c1)oc1ccccc12)NC(CCc1cccc2ccccc12)P(=O)(O)O (stereo in doubt; 40a') [listing 2 of 2 here]
45 | 29 | 73 |  |  | O=P(O)(O)C(CCc1cccc2ccccc12)N[C@@H](Cc1ccc2c(c1)oc1ccccc12)c1nnn[nH]1 (stereo in doubt; 43b') [listing 2 of 2 here]
